From article PMC10783423 (Medicine, 2024) come the findings set out here.

Ends that are not written are not given here.

The experiment deals with Human thrombin (Homo sapiens, UniProt P00734). The experiment in a line: Thrombin inhibitory assay with chromogenic substrate S-2238. It counts as biochemical. Summed up: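 Human thrombin (2 U/mL working solution) premixed with test peptide at a range of concentrations. Chromogenic substrate S-2238 (1 mM solution) then added; blanks received buffer instead. All components were in 50 mM Tris-HCl, pH 7.5. Reaction ran 5 min at 37°C, with absorbance read at 375 nm. IC50 was taken as the peptide concentration giving 50% thrombin inhibition.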
AEGYA [P1] returned an IC50 of 0.53 µM. That is a sub-micromolar value.

With EVVNQ [P2], the half-maximal inhibitory concentration (IC50) came to 4.35 µM.

With FASRW [P5], the IC50 was found to be 2.67 µM. Against the preceding substance, the IC50 is about 1.6-fold lower.

With FFQQSGG [FFQQSGG], the IC50 came out at 2670 µM.

As for FVEIQAL [FVEIQAL], half-maximal inhibition (IC50) required 530 µM.

Regarding SLVTKVS [SLVTKVS], the IC50 turned out to be 4350 µM.

The IC50 is the point on the concentration scale where inhibition reaches its midpoint.
